Assay [1] is described as follows: Cytotoxicity against human HeLaS3 cells after 48 hrs by […] assay. The assay is classed as functional, cell-based. The settings on record: HeLa S3, 48 h. The essentials: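 HeLa S₃ cells seeded at 3 × 10³ cells/well and incubated overnight, then exposed to a range of compound concentrations for 48 h. WST-8 reagent added for 2 h and absorbance read at 450 nm. Viability (% control) = (sample absorbance − blank) / (0 µM well absorbance) × 100.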

Assay [2] in a line: Cytotoxicity against human HeLaS3 cells after 48 hrs by […] assay relative to glaziovianin A. The assay is classed as functional, HeLa S3.
Assay [3] in a line: Cell cycle arrest in human HeLaS3 cells assessed as accumulation at M phase at 1 uM after 18 hrs by flow cytometry. The conditions noted are these: HeLa S3. The assay is classed as functional, cell-based. An outline of the steps:
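HeLa S3 cells exposed 18 h to 1 μM compound, DMSO as vehicle control. Cells then fixed in cold (−20 °C) 70% EtOH (v/v), stained with propidium iodide. DNA content distribution obtained from total fluorescence intensities by quantitative flow cytometry.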
A general note: Flow cytometry measures light scatter and fluorescence of single cells or particles in a stream.

A short description of assay [4]: Cell cycle arrest in human HeLaS3 cells assessed as abnormal spindle structures with unaligned chromosomes at 1 uM after 18 hrs. The assay is classed as functional, cell-based. The conditions noted are these: HeLa S3. An outline of the steps: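 HeLa S₃ cells given 1 µM compound or DMSO for 18 h. Microtubules immunostained with anti-α-tubulin antibody (DM1A) and chromosomes stained with Hoechst 33258. Spindle structures and chromosome alignment assessed by fluorescence microscopy.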

Active and inactive are the calls of the source. The rule behind the calls is not given here. Some results are limits rather than exact numbers.

Broadly, the IC50 is the concentration that gives 50% inhibition. Low values mean inhibition by little substance, high ones a need for much substance.

In turn, `COc1cc2occ(-c3ccc4c(c3)OCO4)c(=O)c2cc1OC` gave a half-maximal inhibitory concentration (IC50) in assay [1] of 56.2 µM. Besides, in assay [2], the Ratio amounted to 0.01.

In the case of `COc1cc(-c2coc3cc(OC)c(OC)c(OC)c3c2=O)c(OC)c2c1OCO2`, in assay [1], the 50% inhibitory concentration (IC50) was over 100 µM. `C=CCOc1cc2occ(-c3cc(OC)c4c(c3OC)OCO4)c(=O)c2cc1OC`: the IC50 in assay [1] is 0.19 µM. In addition, in assay [2], the Ratio is on record as 3.1. In addition, the result in assay [3] and in assay [4] was Active. The molecule `C#CCOc1cc2occ(-c3cc(OC)c4c(c3OC)OCO4)c(=O)c2cc1OC` registered a concentration for half-maximal inhibition (IC50) in assay [1] of 0.74 µM. Besides, in assay [2], the Ratio is given as 0.8. Regarding `COc1cc2occ(-c3cc(OC)c4c(c3OC)OC(C)(C)O4)c(=O)c2cc1OC`, the IC50 in assay [1] was over 100 µM. Same read-out and setting: in the case of `COc1cc2c(=O)c(-c3cc(OC)c4c(c3OC)OCO4)coc2cc1O` it was over 100 µM.

In assay [1], `COc1cc2c(=O)c(-c3cc(OC)c4c(c3OC)OCO4)coc2cc1OCc1ccccc1` yielded a half-inhibitory concentration (IC50) of 0.75 µM. In addition, in assay [2], the Ratio came to 0.79. Molecule `COc1cc2occ(-c3cc(OC)c(OC)c(OC)c3OC)c(=O)c2cc1OC` yielded an IC50 in assay [1] of 22 µM. Further, the Ratio in assay [2] is reported as 0.027. In assay [1], `COc1cc2c(=O)c(-c3cc(OC)c4c(c3OC)OCO4)coc2cc1OC1CCCCO1` (stereo not drawn) gave a half-inhibitory concentration (IC50) of over 100 µM. In assay [1], `COc1cc2occ(-c3cc(OC)c4c(c3OC)OCO4)c(=O)c2cc1OC` [GLAZIOVIANIN A] came in with a half-maximal inhibitory concentration (IC50) of 0.59 µM. Besides, in assay [3], the outcome was Active.
